These results are taken from ChEMBL document CHEMBL1131342, “Design, synthesis, and antiviral activity of alpha-nucleosides: D- and L-isomers of lyxofuranosyl- and (5-deoxylyxofuranosyl)benzimidazoles” (J Med Chem, 1998).

In experiment [1] the test system is Human betaherpesvirus 5. Nature of the experiment: Antiviral activity assayed by ability to inhibit Towne strain of HCMV virus. The format is functional, organism-based. An outline of the steps: (§1)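 HFF monolayers in 24-well dishes infected with about 100 pfu HCMV/cm² (Towne or AD169). After adsorption, compound in growth medium at four to eight concentrations, duplicate wells, 7 days at 37 °C. Crystal violet stain, microscopic plaques counted, percent reduction vs no drug. IC50 from regression on log concentration; ganciclovir control.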

The species entered for a further experiment is Homo sapiens. Nature of the experiment: Compound was evaluated for the cytotoxicity scored on HFF cells at time of HCMV plaque enumeration. The class given is functional. In short, it runs like this: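 Stationary HFF cells not affected by virus, inspected microscopically for visual cytotoxicity at the time of HCMV plaque counting (7 days, 37 °C). Duplicate experiments.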

In the next experiment the test system is KB. The experiment in a line: Compound was evaluated for the cytotoxicity by the inhibition of KB cell growth. The format is functional, cell-based. Particulars: Homo sapiens. In short, it runs like this: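 KB cells plated at 3000–5000 cells/well and incubated overnight. Compound added in quadruplicate at six to eight concentrations, 48 h at 37 °C under CO₂, spanning two population doublings. Ethanol fixation, 0.1% crystal violet stain, dye eluted with acidified ethanol, absorbance at 570 nm. IC50 by regression on log concentration; 2-acetylpyridine thiosemicarbazone control.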

The subject of experiment [2] is Human alphaherpesvirus 1. Nature of the experiment: Antiviral activity evaluated by their ability to inhibit the KOS strain of herpes simplex virus type-1 (HSV-1).ELISA was used.
Experiment [3] has as its system Human betaherpesvirus 5. Nature of the experiment: Compound was evaluated for its antiviral activity against HCMV virus using Yield reduction assay.
The subject of experiment [4] is Human betaherpesvirus 5. Nature of the experiment: Compound was evaluated for the Antiviral activity against the AD169 strain of HCMV virus. The format is functional, organism-based. An outline of the steps:
as §1

The subject of experiment [5] is Human betaherpesvirus 5. The experiment in a line: Compounds was evaluated for the Antiviral activity against the AD169 strain of HCMV virus. The format is functional, organism-based. In short, it runs like this: as §1
Experiment [6] relates to Human betaherpesvirus 5. The experiment in a line: Compound was evaluated for the Yield reduction assays on HCMV virus,. The format is functional. An outline of the steps: (§2)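 HFF cells in 96-well plates inoculated with HCMV at moi 0.5–1 pfu/cell. Compound in duplicate at 100 to 0.14 μM (1:3 serial dilutions), 7 days at 37 °C, then one freeze–thaw. Progeny titred by serial 1:3 dilution onto fresh HFF monolayers with plaque counting. IC90 from linear regression vs log concentration; ganciclovir control.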

For experiment [7], the system named is Human betaherpesvirus 5. Nature of the experiment: Compound was evaluated for its antiviral activity by its ability to inhibit Towne strain of HCMV virus.The plaque assay was used. The format is functional, organism-based. In short, it runs like this:
as §1

Experiment [8] deals with Human alphaherpesvirus 1. The experiment in a line: Antiviral activity against KOS strain of herpes simplex virus type-1 (HSV-1).ELISA was used. Background: An ELISA detects its analyte on a solid surface through an enzyme-linked reagent.
In experiment [9] the test system is Human betaherpesvirus 5. Nature of the experiment: Compound was evaluated for antiviral activity against HCMV virus using yield reduction assay. The class given is functional. An outline of the steps: as §2
Experiment [10] has as its system Human alphaherpesvirus 1. The experiment in a line: Antiviral activity evaluated by its ability to inhibit the KOS strain of herpes simplex virus type-1 (HSV-1).ELISA was used.

Turning to `CSc1nc2cc(Cl)c(Cl)cc2n1[C@@H]1O[C@@H](CO)[C@@H](O)[C@H]1O`, the IC50 with Human betaherpesvirus 5 [1] (Human betaherpesvirus 5), in the experiment listed under Homo sapiens, in the experiment with KB and with Human alphaherpesvirus 1 [2] was over 100 µM in each case.

Regarding `CCCNc1nc2cc(Cl)c(Cl)cc2n1[C@@H]1O[C@@H](C)[C@@H](O)[C@H]1O`, the IC50 in the experiment with Human betaherpesvirus 5 [1] (Human betaherpesvirus 5) is 32 µM; in the experiment listed under Homo sapiens, 100 µM; with KB, 65 µM; in the experiment with Human alphaherpesvirus 1 [2] it was over 100 µM. In addition, in the experiment on Human betaherpesvirus 5 [3], the concentration for an effect of 90% (IC90) was 2.8 µM.

Turning to `C[C@@H]1O[C@@H](n2c(Cl)nc3cc(Cl)c(Cl)cc32)[C@H](O)[C@@H]1O`, the IC50 was 0.2 µM with Human betaherpesvirus 5 [1] (Human betaherpesvirus 5), 32 µM in the experiment filed under Homo sapiens, 60 µM with KB and 20 µM with Human alphaherpesvirus 1 [2]. In the experiment with Human betaherpesvirus 5 [3], this compound displayed an IC90 of 0.2 µM.

As for `CCCNc1nc2cc(Cl)c(Cl)cc2n1[C@@H]1O[C@H](CO)[C@@H](O)[C@H]1O`, the IC50 with Human betaherpesvirus 5 [1] (Human betaherpesvirus 5) is 60 µM; in the experiment with Human betaherpesvirus 5 [4] (Human betaherpesvirus 5) it was 32 µM; in the experiment listed under Homo sapiens, over 100 µM; in the experiment on KB, over 100 µM; in the experiment on Human alphaherpesvirus 1 [2], over 100 µM. Moreover, in the experiment on Human betaherpesvirus 5 [3], the 90% effect level (IC90) was put at 17 µM.

With `CSc1nc2cc(Cl)c(Cl)cc2n1[C@@H]1O[C@H](CO)[C@@H](O)[C@H]1O`, the IC50 in the experiment on Human betaherpesvirus 5 [1] (Human betaherpesvirus 5), in the experiment listed under Homo sapiens, with KB and in the experiment with Human alphaherpesvirus 1 [2] was over 100 µM throughout. The compound also registered an IC90 in the experiment on Human betaherpesvirus 5 [3] of over 100 µM.

As for `OC[C@H]1O[C@@H](n2c(Cl)nc3cc(Cl)c(Cl)cc32)[C@H](O)[C@@H]1O`, the IC50 in the experiment with Human betaherpesvirus 5 [1] was 18 µM; with Human betaherpesvirus 5 [4] (Human betaherpesvirus 5), 2.6 µM; with Human betaherpesvirus 5 [5] it was 1.8 µM; in the experiment filed under Homo sapiens, 190 µM; in the experiment with KB, over 100 µM; in the experiment with Human alphaherpesvirus 1 [2], over 100 µM. Moreover, the values for the IC90 in the experiment on Human betaherpesvirus 5 [6] and in the experiment on Human betaherpesvirus 5 [3] were 1.4 µM and 3.4 µM, respectively.

As for `O=C(O)P(=O)(O)O` [FOSCARNET], the IC50 in the experiment listed under Homo sapiens is over 100 µM.

Turning to `CNc1nc2cc(Cl)c(Cl)cc2n1[C@@H]1O[C@@H](CO)[C@@H](O)[C@H]1O`, the concentration for half-maximal inhibition (IC50) with Human betaherpesvirus 5 [1] (Human betaherpesvirus 5), in the experiment listed under Homo sapiens, in the experiment on KB and with Human alphaherpesvirus 1 [2] was over 100 µM throughout.

Take `C[C@H]1O[C@@H](n2c(Br)nc3cc(Cl)c(Cl)cc32)[C@H](O)[C@@H]1O`: the IC50 was 32 µM in the experiment on Human betaherpesvirus 5 [1] (Human betaherpesvirus 5), 100 µM in the experiment listed under Homo sapiens, over 100 µM in the experiment on KB and 50 µM with Human alphaherpesvirus 1 [2]. Besides, the 90% effect concentration (IC90) in the experiment on Human betaherpesvirus 5 [3] was determined as 12 µM.

On to `C[C@@H]1O[C@@H](n2c(Br)nc3cc(Cl)c(Cl)cc32)[C@H](O)[C@@H]1O`, for which the IC50 with Human betaherpesvirus 5 [1] (Human betaherpesvirus 5) is 0.4 µM; in the experiment filed under Homo sapiens, 32 µM; in the experiment with KB, 60 µM; in the experiment on Human alphaherpesvirus 1 [2] it was over 100 µM. The compound further showed an IC90 with Human betaherpesvirus 5 [3] of 2 µM.

Regarding `OC[C@H]1O[C@@H](n2c(S)nc3cc(Cl)c(Cl)cc32)[C@H](O)[C@@H]1O`, the IC50 in the experiment on Human betaherpesvirus 5 [1] (Human betaherpesvirus 5), in the experiment listed under Homo sapiens, with KB and in the experiment on Human alphaherpesvirus 1 [2] was over 100 µM each time. The IC90 in the experiment on Human betaherpesvirus 5 [3] was over 100 µM.

As to `OC[C@@H]1O[C@@H](n2c(S)nc3cc(Cl)c(Cl)cc32)[C@H](O)[C@@H]1O`, the IC50 in the experiment on Human betaherpesvirus 5 [1] (Human betaherpesvirus 5), in the experiment listed under Homo sapiens, with KB and in the experiment with Human alphaherpesvirus 1 [2] was over 100 µM throughout. The compound also showed an IC90 in the experiment on Human betaherpesvirus 5 [3] of over 100 µM.

On to `OC[C@H]1O[C@H](n2c(Br)nc3cc(Cl)c(Cl)cc32)[C@@H](O)[C@H]1O` (stereo in doubt; 4a), for which the IC50 in the experiment with Human betaherpesvirus 5 [7] was 2.8 µM; with Human betaherpesvirus 5 [4] it was 0.8 µM; with Human alphaherpesvirus 1 [8] it was over 100 µM. The compound further displayed an IC90 with Human betaherpesvirus 5 [3] of 0.8 µM.

`Nc1nc2c(ncn2COC(CO)CO)c(=O)[nH]1` [GANCICLOVIR] had an IC90 with Human betaherpesvirus 5 [6] of 1.6 µM. Also, the IC50 in the experiment listed under Homo sapiens and in the experiment with KB was over 100 µM in each case.

Consider `CCCNc1nc2cc(Cl)c(Cl)cc2n1[C@@H]1O[C@@H](CO)[C@@H](O)[C@H]1O`, for which the half-inhibitory concentration (IC50) was over 100 µM in the experiment on Human betaherpesvirus 5 [1] (Human betaherpesvirus 5); 11 µM in the experiment with Human betaherpesvirus 5 [4] (Human betaherpesvirus 5); over 100 µM in the experiment filed under Homo sapiens; over 100 µM with KB; over 100 µM in the experiment on Human alphaherpesvirus 1 [2]. In the experiment on Human betaherpesvirus 5 [3], this compound yielded an IC90 of 19 µM.

As to `CCCNc1nc2cc(Cl)c(Cl)cc2n1[C@@H]1O[C@H](C)[C@@H](O)[C@H]1O`, the IC50 is 10 µM in the experiment with Human betaherpesvirus 5 [1] (Human betaherpesvirus 5) and over 100 µM in the experiment filed under Homo sapiens. The compound further registered an IC90 with Human betaherpesvirus 5 [3] of 2 µM.

As to `OC[C@H]1O[C@H](n2c(Br)nc3cc(Cl)c(Cl)cc32)[C@@H](O)[C@H]1O` (stereo in doubt; 4b), the IC50 is 6 µM in the experiment with Human betaherpesvirus 5 [1] (Human betaherpesvirus 5); 4.2 µM in the experiment on Human betaherpesvirus 5 [4]; over 100 µM in the experiment listed under Homo sapiens; over 100 µM in the experiment on KB; 50 µM in the experiment on Human alphaherpesvirus 1 [10]. The same compound came in with an IC90 in the experiment with Human betaherpesvirus 5 [9] of 65 µM.

As to `CNc1nc2cc(Cl)c(Cl)cc2n1[C@@H]1O[C@H](CO)[C@@H](O)[C@H]1O`, the IC50 in the experiment on Human betaherpesvirus 5 [1] (Human betaherpesvirus 5), in the experiment filed under Homo sapiens, with KB and in the experiment with Human alphaherpesvirus 1 [2] was over 100 µM throughout. The same compound displayed an IC90 in the experiment on Human betaherpesvirus 5 [3] of over 100 µM.

As to `OC[C@H]1O[C@H](n2c(Cl)nc3cc(Cl)c(Cl)cc32)[C@@H](O)[C@H]1O`, the IC50 with Human betaherpesvirus 5 [1] (Human betaherpesvirus 5) is 18 µM; in the experiment with Human betaherpesvirus 5 [4] (Human betaherpesvirus 5) it was 9 µM; in the experiment filed under Homo sapiens, over 100 µM; in the experiment with KB, over 100 µM; with Human alphaherpesvirus 1 [2] it was 90 µM. The compound also showed a concentration for an effect of 90% (IC90) in the experiment with Human betaherpesvirus 5 [3] of over 100 µM.

As for `C[C@H]1O[C@@H](n2c(Cl)nc3cc(Cl)c(Cl)cc32)[C@H](O)[C@@H]1O`, the half-maximal inhibitory concentration (IC50) is 32 µM with Human betaherpesvirus 5 [1] (Human betaherpesvirus 5), 45 µM in the experiment filed under Homo sapiens, 75 µM in the experiment on KB and 60 µM in the experiment with Human alphaherpesvirus 1 [2]. Moreover, in the experiment on Human betaherpesvirus 5 [3], the 90% effect level (IC90) was put at 8 µM.

One may read the IC50 as the midpoint of a concentration-inhibition curve. High values mean weaker potency, low ones greater potency. In general, IC90 refers to the concentration needed for an effect of 90%. A high value points to weaker potency.
